Legend:
[1] = Metabolic stability in cryopreserved human hepatocytes assessed as N-dealkylation at 1 uM incubated for 4 hrs; type: ADME, cell-based, Hepatocyte
[2] = Metabolic stability in cryopreserved human hepatocytes assessed as amide hydrolysis at 1 uM incubated for 4 hrs; type: ADME, cell-based, Hepatocyte
[3] = Metabolic stability in cryopreserved human hepatocytes assessed as O-dealkylation at 1 uM incubated for 4 hrs; type: ADME, cell-based, Hepatocyte
[4] = Metabolic stability in cryopreserved human hepatocytes assessed as aliphatic hydroxylation at 1 uM incubated for 4 hrs; type: ADME, cell-based, Hepatocyte
[5] = Metabolic stability in cryopreserved human hepatocytes assessed as glucuronidation at 1 uM incubated for 4 hrs; type: ADME, cell-based, Hepatocyte
[6] = Metabolic stability in cryopreserved human hepatocytes assessed as dehydrogenation at 1 uM incubated for 4 hrs; type: ADME, cell-based, Hepatocyte
Aldehyde oxidase [7] = target: T1, Aldehyde oxidase (Homo sapiens, UniProt Q06278); assay: Metabolic stability in human liver cytosol assessed as AOX1 mediated drug metabolism by measuring amide hydrolysis at 1 uM incubated up to 90 mins in presence of hydralazine by LC-MS/MS analysis; type: ADME, subcellular; conditions: 1.5 h
T1 sequence (Q06278 whole entry): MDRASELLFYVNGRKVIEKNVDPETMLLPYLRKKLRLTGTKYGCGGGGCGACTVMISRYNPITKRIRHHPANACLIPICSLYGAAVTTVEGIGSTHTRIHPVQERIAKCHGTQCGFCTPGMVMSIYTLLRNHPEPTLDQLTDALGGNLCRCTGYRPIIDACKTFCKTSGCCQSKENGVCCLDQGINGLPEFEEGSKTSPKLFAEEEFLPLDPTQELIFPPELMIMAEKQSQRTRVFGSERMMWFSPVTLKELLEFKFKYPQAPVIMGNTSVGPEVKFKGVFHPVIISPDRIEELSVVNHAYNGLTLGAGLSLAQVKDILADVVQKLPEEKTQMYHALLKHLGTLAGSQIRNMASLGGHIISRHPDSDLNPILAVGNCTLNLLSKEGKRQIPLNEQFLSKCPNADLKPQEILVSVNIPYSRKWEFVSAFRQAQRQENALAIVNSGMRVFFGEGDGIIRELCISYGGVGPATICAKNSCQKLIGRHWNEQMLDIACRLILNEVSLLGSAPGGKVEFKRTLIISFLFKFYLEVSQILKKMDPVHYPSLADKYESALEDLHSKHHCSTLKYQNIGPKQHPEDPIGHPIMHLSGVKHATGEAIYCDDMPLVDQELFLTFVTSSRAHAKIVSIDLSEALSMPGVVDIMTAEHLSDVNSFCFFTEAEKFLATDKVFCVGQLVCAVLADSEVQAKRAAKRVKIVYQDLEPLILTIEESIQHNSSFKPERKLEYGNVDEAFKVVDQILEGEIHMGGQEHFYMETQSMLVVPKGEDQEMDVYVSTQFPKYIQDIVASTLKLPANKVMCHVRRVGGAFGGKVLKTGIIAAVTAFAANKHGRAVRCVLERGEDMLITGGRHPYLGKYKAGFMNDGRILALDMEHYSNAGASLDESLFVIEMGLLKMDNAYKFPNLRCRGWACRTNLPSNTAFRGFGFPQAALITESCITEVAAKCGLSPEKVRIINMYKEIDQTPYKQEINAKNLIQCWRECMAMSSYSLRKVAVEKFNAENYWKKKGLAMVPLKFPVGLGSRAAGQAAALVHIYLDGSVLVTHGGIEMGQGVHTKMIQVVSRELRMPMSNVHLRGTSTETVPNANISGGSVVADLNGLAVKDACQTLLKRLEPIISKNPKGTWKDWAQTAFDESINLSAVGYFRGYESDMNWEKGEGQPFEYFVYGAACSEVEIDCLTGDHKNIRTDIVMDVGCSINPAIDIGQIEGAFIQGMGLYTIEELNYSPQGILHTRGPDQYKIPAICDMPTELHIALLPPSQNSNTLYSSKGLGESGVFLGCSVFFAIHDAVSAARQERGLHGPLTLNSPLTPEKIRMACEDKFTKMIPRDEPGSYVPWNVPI

Aldehyde oxidase [8] = target: T1, Aldehyde oxidase; assay: Metabolic stability in human liver cytosol assessed as AOX1 mediated drug metabolism by measuring hydroxylation at 1 uM incubated up to 90 mins in absence of hydralazine by LC-MS/MS analysis; type: ADME, subcellular; conditions: 1.5 h
[9] = Metabolic stability in cryopreserved human hepatocytes assessed as aromatic hydroxylation at 1 uM incubated for 4 hrs; type: ADME, cell-based, Hepatocyte
[10] = Metabolic stability in cryopreserved human hepatocytes assessed as aliphatic carbonylation at 1 uM incubated for 4 hrs; type: ADME, cell-based, Hepatocyte
[11] = Stability of the compound in PBS at pH 7.4 assessed as compound degradation at 10 uM incubated for 12 hrs by LC-MS analysis; type: physicochemical; conditions: buffer, pH 7.4, 12 h
Procedure, shortened: (§1)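 Nonenzymatic stability: 10 mM DMSO stock diluted to 10 μM in PBS, PBS/ACN (1:1), or DMSO; PBS/ACN-DMSO variant dried under nitrogen at 40 °C and redissolved in DMSO. Solutions kept in LC autosampler at 37 °C for 12 h; LC-MS injections at 0, 3, 6 and 12 h tracking remaining parent.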

[12] = Stability of the compound in PBS/ACN assessed as compound degradation at 10 uM measured after 3 hrs by LC-MS analysis; type: physicochemical; conditions: buffer; procedure, shortened: as §1
[13] = Stability of compound in PBS/ACN-DMSO assessed as compound degradation at 10 uM measured after 3 hrs by LC-MS analysis; type: physicochemical; conditions: read-out: Drug degradation; procedure, shortened: as §1
[14] = Stability of compound in DMSO at 10 uM incubated for 12 hrs by LC-MS analysis; type: physicochemical; procedure, shortened: as §1

| SMILES | Drug metabolism [1] | Drug metabolism [2] | Drug metabolism [3] | Drug metabolism [4] | other results |
| --- | --- | --- | --- | --- | --- |
| Oc1c(-c2csc(N3CCOCC3)n2)ccc(F)c1F |  |  | Metabolite_Detected | Metabolite_Detected | Drug metabolism [5]: Metabolite_Detected |
| Cc1ncsc1-c1ccc([C@H](C)NC(=O)[C@@H]2C[C@@H](O)CN2C(=O)[C@@H](NC(=O)COCCOCCNC(=O)COc2c(-c3csc(N4CCOCC4)n3)ccc(F)c2F)C(C)(C)C)cc1 |  | Metabolite_Detected | Metabolite_Detected |  | Drug metabolism [6]: Metabolite_Detected; Drug metabolism [5]: Metabolite_Detected |
| Cc1ncsc1-c1ccc([C@H](C)NC(=O)[C@@H]2C[C@@H](O)CN2C(=O)[C@@H](NC(=O)CCCCN(C)C(=O)COc2c(-c3csc(N4CCOCC4)n3)ccc(F)c2F)C(C)(C)C)cc1 |  |  |  |  | Drug metabolism (Aldehyde oxidase [7]): Metabolite_Detected; Drug metabolism (Aldehyde oxidase [8]): Metabolite_Detected |
| Cc1ncsc1-c1ccc([C@H](C)NC(=O)[C@@H]2C[C@@H](O)CN2C(=O)[C@@H](N)C(C)(C)C)cc1 | Metabolite_Detected |  |  | Metabolite_Detected | Drug metabolism [9]: Metabolite_Detected; Drug metabolism [10]: Metabolite_Detected |
| Cc1sc2c(c1C)C(c1ccc(Cl)cc1)=N[C@@H](CC(=O)O)c1nnc(C)n1-2 |  |  |  | Metabolite_Detected |  |
| Cc1sc2c(c1C)C(c1ccc(Cl)cc1)=N[C@@H](CC(=O)NCCCCNC(=O)COc1cccc3c1C(=O)N(C1CCC(=O)NC1=O)C3=O)c1nnc(C)n1-2 (some centres not stated) |  |  |  |  | Stabilty [11]: Unstable; Stabilty [12]: Unstable; degraded at 3 h, 10 µM [13]: 10%; Stabilty [14]: Stable |
| Nc1cccc2c1C(=O)N(C1CCC(=O)NC1=O)C2=O (configuration not stated) [POMALIDOMIDE] |  | Metabolite_Detected |  |  |  |
| Cc1ncsc1-c1ccc([C@H](C)NC(=O)[C@@H]2C[C@@H](O)CN2C(=O)[C@@H](NC(=O)CCCCNC(=O)COc2c(-c3csc(N4CCOCC4)n3)ccc(F)c2F)C(C)(C)C)cc1 |  |  |  |  | Drug metabolism (Aldehyde oxidase [7]): Metabolite_Detected; Drug metabolism (Aldehyde oxidase [8]): Metabolite_Detected |

Continued, in another order:

| Drug metabolism [1] | Drug metabolism [2] | Drug metabolism [3] | Drug metabolism [4] | SMILES | other results |
| --- | --- | --- | --- | --- | --- |
| Metabolite_Detected | Metabolite_Detected | Metabolite_Detected |  | O=C(COc1c(-c2csc(N3CCOCC3)n2)ccc(F)c1F)NCCOCCOCCNc1cccc2c1C(=O)N(C1CCC(=O)NC1=O)C2=O (configuration not stated) |  |
| Metabolite_Detected | Metabolite_Detected | Metabolite_Detected | Metabolite_Detected | O=C(COc1c(-c2csc(N3CCOCC3)n2)ccc(F)c1F)NCCCCCCCCNc1cccc2c1C(=O)N(C1CCC(=O)NC1=O)C2=O (configuration not stated) |  |
| Metabolite_Detected |  |  | Metabolite_Detected | Cc1sc2c(c1C)C(c1ccc(Cl)cc1)=N[C@@H](CC(=O)NCCCCCCCCNc1cccc3c1C(=O)N(C1CCC(=O)NC1=O)C3=O)c1nnc(C)n1-2 (some centres not stated) | Drug metabolism [6]: Metabolite_Detected |
|  | Metabolite_Detected | Metabolite_Detected | Metabolite_Detected | O=C(COc1cccc2c1C(=O)N(C1CCC(=O)NC1=O)C2=O)NCCOCCOCCNC(=O)COc1c(-c2csc(N3CCOCC3)n2)ccc(F)c1F (configuration not stated) |  |
| Metabolite_Detected | Metabolite_Detected | Metabolite_Detected |  | O=C(COc1cccc2c1C(=O)N(C1CCC(=O)NC1=O)C2=O)NCCCCCCCCNC(=O)COc1c(-c2csc(N3CCOCC3)n2)ccc(F)c1F (configuration not stated) |  |

Source: ChEMBL document CHEMBL4665847, “Understanding the Metabolism of Proteolysis Targeting Chimeras (PROTACs): The Next Step toward Pharmaceutical Applications” (J Med Chem, 2020)
